# Activity calls are given as the source filed them. No cut-off for these calls is given here.
# Legend:
# [1] = Toxicity in lean C57BL/6J mouse assessed as change in body fat mass at 10 to 20 mg/kg, po measured after 6 weeks; assay type: organism-based; conditions: in vivo, 1008 h
# [2] = Tmax in C57BL/6J mouse serum at 20 mg/kg, po by LC-MS/MS analysis; assay type: ADME, organism-based
# Outline: (§1)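 Male C57BL/6J mice (6-8 weeks, 20 ± 5 g) fasted overnight (12-16 h) got a single 20 mg/kg oral dose as 2.5 mg/mL suspension in 1% w/v gum acacia; n=5 per time point. Serum and brain (PBS homogenate 1:6 w/v) sampled up to 24 h. Parent and demethylated metabolite quantified by LC-MS/MS after liquid-liquid extraction (C18, MRM, phenacetin internal standard; linear 0.25-200 ng/mL). Two-compartment open model fit.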
# [3] = Ratio of AUClast in C57BL/6J mouse serum assessed as 4-(2-Amino-8-methyl-5,6,7,8-tetrahydroquinazolin-4-yl)phenol level to AUClast in C57BL/6J mouse serum; assay type: ADME
# Outline: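 Male C57BL/6J mice (6–8 weeks) were fasted 12–16 h, then given a single oral dose of 20 mg/kg as a 2.5 mg/mL suspension in 1% gum acacia/water (n=5 per time point). Serum and brain (homogenised 1:6 in PBS) were sampled up to 24 h. Parent and demethylated metabolite were measured by LC-MS/MS (range 0.25–200 ng/mL). AUC ran to the last observation.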
# [4] = biological target: T1, Muscarinic acetylcholine receptor M5 (Homo sapiens) (UniProt P08912); assay: Antagonist activity at M5R (unknown origin) expressed in HEK293 cells harboring luc2P/NFAT-RE plasmid at 10 uM after 6 to 8 hrs by luciferase reporter gene assay; assay type: cell-based
# T1 sequence (whole entry): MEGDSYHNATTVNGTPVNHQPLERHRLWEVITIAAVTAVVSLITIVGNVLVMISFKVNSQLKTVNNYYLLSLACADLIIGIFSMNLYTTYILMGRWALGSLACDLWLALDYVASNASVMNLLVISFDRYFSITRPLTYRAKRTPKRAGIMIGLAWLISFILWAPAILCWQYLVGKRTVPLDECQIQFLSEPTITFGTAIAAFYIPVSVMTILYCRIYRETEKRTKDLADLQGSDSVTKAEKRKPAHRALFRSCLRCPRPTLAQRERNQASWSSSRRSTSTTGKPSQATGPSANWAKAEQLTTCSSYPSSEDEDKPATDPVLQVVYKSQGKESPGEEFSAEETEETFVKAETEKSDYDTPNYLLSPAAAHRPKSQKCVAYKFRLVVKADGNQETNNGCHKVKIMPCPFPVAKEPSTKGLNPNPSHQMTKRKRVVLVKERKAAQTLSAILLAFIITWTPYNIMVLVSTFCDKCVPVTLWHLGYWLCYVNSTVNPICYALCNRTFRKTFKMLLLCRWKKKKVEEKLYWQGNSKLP
# Outline: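 NFAT-RE luciferase assay in HEK293T cells transiently co-transfected with luc2P/NFAT-RE plasmid and receptor plasmid. Cells plated in DMEM and incubated overnight at 37 °C, 5% CO₂. Compounds and reference ligands applied for 6-8 h. Luciferase read after adding Bright-Glo substrate (1 mg/ml final).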
# Mus musculus [5] = assay: Anti-obesity activity in high fat diet-induced obese C57BL/6J mouse model assessed as change in HDL level at 10 to 20 mg/kg, po measured after 6 weeks; assay type: functional, organism-based
# Outline: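 At the end of treatment (six weeks HFD, four weeks db/db), mice euthanized with avertin 350 mg/kg. Blood taken by cardiac puncture into 3.8% sodium citrate. Plasma separated at 4000 rpm and stored at -80 °C. TG, TC, HDLc and LDLc measured on a bio-analyzer.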
# [6] = Half life in C57BL/6J mouse serum at 20 mg/kg, po by LC-MS/MS analysis; assay type: ADME, organism-based; outline: as §1
# Mus musculus [7] = assay: Anti-obesity activity in 16 hrs fasted db/db-induced obese C57BL/6J mouse model assessed as change in blood LDL level at 20 mg/kg, po measured after 6 weeks; assay type: functional, organism-based
# Mus musculus [8] = assay: Anti-obesity activity in 16 hrs fasted db/db-induced obese C57BL/6J mouse model assessed as reduction in fasting blood glucose level at 20 mg/kg, po measured after 4 weeks; assay type: functional, organism-based
# [9] = AUClast in C57BL/6J mouse serum at 20 mg/kg, po by LC-MS/MS analysis; assay type: ADME, organism-based; parameters: dose 20 mg/kg, route oral, time 0 - last
# Outline: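 Male C57BL/6J mice, 6-8 weeks, 20 ± 5 g, fasted overnight (12-16 h), n = 5 per time point. Single 20 mg/kg oral dose given by feeding needle as a 2.5 mg/mL suspension in 1% w/v gum acacia and water. Serum and brain (homogenized 1:6 w/v in PBS) sampled up to 24 h. Liquid-liquid extraction, then LC-MS/MS in positive MRM mode with phenacetin as internal standard. Linear range 0.25-200 ng/mL. Non-compartmental and compartmental analysis.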
# Mus musculus [10] = assay: Anti-obesity activity in 16 hrs fasted high fat diet-induced obese C57BL/6J mouse model assessed as change in blood glucose level at 10 to 20 mg/kg, po treated prior to glucose addition measured after 15 to 120 mins by IPGTT; assay type: functional, organism-based
# Outline: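 Mice fasted 16 h; baseline tail-vein glucose read by glucometer. Glucose given i.p. at 2 g/kg (C57BL/6J) or 1 g/kg (db/db).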
# Histamine H3 receptor = Histamine H3 receptor (Homo sapiens, UniProt Q9Y5N1); assay: Antagonist activity at recombinant human Gi-coupled H3 receptor expressed in HEK293T cells assessed as reduction in histamine-induced inhibition of forskolin-stimulated cAMP accumulation preincubated for 10 to 15 followed by histamine addition for 10 mins and subsequent forskolin-stimulation by Glo-sensor assay; assay type: functional, cell-based
# [11] = Ratio of fCmax in C57BL/6J mouse brain to IC50 for recombinant human Gi-coupled H3 receptor expressed in HEK293T cells assessed as reduction in histamine-induced inhibition of forskolin-stimulated cAMP accumulation; assay type: cell-based
# Outline: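 Fasted male C57BL/6J mice received a single oral dose of 20 mg/kg in gum acacia suspension. Brain Cmax came from LC-MS/MS of brain homogenate. Unbound brain fraction was measured by equilibrium dialysis of brain tissue homogenate. Unbound Cmax, converted to nM, was divided by the H3R antagonist IC50 from the GloSensor cAMP assay in transfected HEK293T cells.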
# [12] = Toxicity in lean C57BL/6J mouse assessed as effect on cumulative food intake at 20 mg/kg, po; assay type: organism-based; conditions: in vivo
# Outline: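 Lean male C57BL/6J mice fasted 12 h (8 am-8 pm, water available), singly housed, given 20 mg/kg orally in 5% gum acacia/saline or vehicle. Cumulative food intake measured over 4 h night phase (9 pm-1 am) starting 30 min after dosing.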
# Mus musculus [13] = assay: Anti-obesity activity in high fat diet-induced obese C57BL/6J mouse model assessed as reduction in body fat mass at 10 mg/kg, po measured after 6 weeks relative to control by NMR-based magnetic resonance imaging analysis; assay type: functional
# Outline: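 Male C57BL/6J mice on high-fat diet dosed orally for six weeks against a vehicle-treated high-fat diet group and a chow group. Body composition (fat mass, lean mass, % body fat) measured by EchoMRI live scanning. n=5-6. One-way ANOVA with Newman-Keuls test.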
# [14] = Tmax in C57BL/6J mouse serum assessed as 4-(2-Amino-8-methyl-5,6,7,8-tetrahydroquinazolin-4-yl)phenol level at 20 mg/kg, po by LC-MS/MS analysis; assay type: ADME, organism-based; conditions: in vivo; outline: as §1
# Chain of Histamine H3 receptor (Q9Y5N1 whole entry): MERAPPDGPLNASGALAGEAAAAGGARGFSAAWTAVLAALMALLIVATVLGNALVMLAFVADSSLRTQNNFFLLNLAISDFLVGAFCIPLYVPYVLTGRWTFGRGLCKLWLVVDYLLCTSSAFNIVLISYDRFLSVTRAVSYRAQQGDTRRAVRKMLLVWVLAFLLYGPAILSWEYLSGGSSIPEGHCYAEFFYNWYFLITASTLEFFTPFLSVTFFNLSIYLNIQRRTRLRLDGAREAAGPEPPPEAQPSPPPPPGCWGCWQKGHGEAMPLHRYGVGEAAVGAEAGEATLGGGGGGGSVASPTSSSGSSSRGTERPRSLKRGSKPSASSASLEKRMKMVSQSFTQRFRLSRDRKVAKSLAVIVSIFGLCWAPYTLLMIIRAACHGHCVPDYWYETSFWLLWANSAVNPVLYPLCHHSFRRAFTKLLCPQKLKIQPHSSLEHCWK
structure (smiles),measurement,setting,value
COc1ccc(-c2nc(N)nc3c2CCCC3C)cc1 (racemic),Activity,[1],Non-Toxic
same,Tmax,[2],15 min
same,Ratio AUC,[3],85.8%
same,inhibition,[4],inactive
same,Activity,Mus musculus [5],inactive
same,half-life,[6],114 min
same,Activity,Mus musculus [7],inactive
same,Activity,Mus musculus [8],Active
same,AUC(0-t),[9],1920 ng·h/mL
same,Activity,Mus musculus [10],inactive
same,IC50,Histamine H3 receptor,40 nM
same,Ratio,[11],8.3
same,Activity,[12],Non-Toxic
same,Activity,Mus musculus [13],Active
same,Tmax,[14],15 min

# Source: ChEMBL document CHEMBL4393678, “Novel Tetrahydroquinazolinamines as Selective Histamine 3 Receptor Antagonists for the Treatment of Obesity” (J Med Chem, 2019)
